Data taken from ChEMBL document CHEMBL3745670, “Synthesis and biological evaluation of novel lipoamino acid derivatives” (Bioorg Med Chem Lett, 2016).
≈ marks a conversion by molar mass, not a printed value.

Key:
[1] = system: Micrococcus luteus; assay: Antibacterial activity against Micrococcus luteus MTCC 2470 after 24 hrs by well diffusion assay; assay type: functional; conditions: MTCC 2470, 24 h
[2] = system: Staphylococcus aureus; assay: Antibacterial activity against Staphylococcus aureus MTCC 96 after 24 hrs by well diffusion assay; assay type: functional; conditions: MTCC 96, 24 h
[3] = system: Staphylococcus aureus; assay: Antibacterial activity against Staphylococcus aureus MLS-16 MTCC 2940 after 24 hrs by well diffusion assay; assay type: functional; conditions: MLS-16 MTCC 2940, 24 h
[4] = system: Candida albicans; assay: Antifungal activity against Candida albicans MTCC 3017 after 24 hrs by well diffusion assay; assay type: functional; conditions: MTCC 3017, 24 h
How it was run: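 Well diffusion screen against Candida and related fungal strains. Read-out is MIC in µg/mL, with miconazole as the reference drug.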

[5] = system: Bacillus subtilis; assay: Antibacterial activity against Bacillus subtilis MTCC 121 after 24 hrs by well diffusion assay; assay type: functional; conditions: MTCC 121, 24 h
[6] = system: Escherichia coli; assay: Antibacterial activity against Escherichia coli MTCC 739 after 24 hrs by well diffusion assay; assay type: functional; conditions: MTCC 739, 24 h
[7] = system: Raoultella planticola; assay: Antibacterial activity against Klebsiella planticola MTCC 530 after 24 hrs by well diffusion assay; assay type: functional; conditions: MTCC 530, 24 h
[8] = system: Pseudomonas aeruginosa; assay: Antibacterial activity against Pseudomonas aeruginosa MTCC 2453 after 24 hrs by well diffusion assay; assay type: functional; conditions: MTCC 2453, 24 h
[9] = Cytotoxicity against human DU145 cells by MTT assay; assay type: functional, cell-based; conditions: DU-145
[10] = system: HepG2; assay: Cytotoxicity against human HepG2 cells by MTT assay; assay type: functional, cell-based
[11] = Cytotoxicity against human SKOV3 cells by MTT assay; assay type: functional, cell-based; conditions: SK-OV-3
[12] = system: MDA-MB-231; assay: Cytotoxicity against human MDA-MB-231 cells by MTT assay; assay type: functional, cell-based
[13] = system: Micrococcus luteus; assay: Bactericidal activity against Micrococcus luteus MTCC 2470 after 24 hrs; assay type: functional; conditions: MTCC 2470, 24 h
How it was run: (§1)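 Minimum bactericidal concentration was determined on four Gram-positive strains, for the compounds active in the preliminary antibacterial screen.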

[14] = system: Staphylococcus aureus; assay: Bactericidal activity against Staphylococcus aureus MTCC 96 after 24 hrs; assay type: functional; conditions: MTCC 96, 24 h; how it was run: as §1
[15] = system: Micrococcus luteus; assay: Antibiofilm activity against Micrococcus luteus MTCC 2470 after 24 hrs by crystal violet staining based method; assay type: functional, organism-based; conditions: MTCC 2470, 24 h
How it was run: (§2)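 Biofilm inhibition was tested on the four Gram-positive strains, using crystal violet staining.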

[16] = system: Staphylococcus aureus; assay: Antibiofilm activity against Staphylococcus aureus MTCC 96 after 24 hrs by crystal violet staining based method; assay type: functional, organism-based; conditions: MTCC 96, 24 h; how it was run: as §2
[17] = system: Staphylococcus aureus; assay: Bactericidal activity against Staphylococcus aureus MLS-16 MTCC 2940 after 24 hrs; assay type: functional; conditions: MLS-16 MTCC 2940, 24 h; how it was run: as §1
[18] = system: Bacillus subtilis; assay: Bactericidal activity against Bacillus subtilis MTCC 121 after 24 hrs by well diffusion assay; assay type: functional; conditions: MTCC 121, 24 h; how it was run: as §1
[19] = system: Bacillus subtilis; assay: Antibiofilm activity against Bacillus subtilis MTCC 121 after 24 hrs by well diffusion assay by crystal violet staining based method; assay type: functional, organism-based; conditions: MTCC 121, 24 h; how it was run: as §2

MIC [1] [µg/mL]	MIC [2] [µg/mL]	MIC [3] [µg/mL]	MIC [4] [µg/mL]	MIC [5] [µg/mL]	MIC [6] [µg/mL]	MIC [8] [µg/mL]	IC50 [15] [µM]	IC50 [16] [µM]	Compound	MIC [7] [µg/mL]	IC50 [9] [µM]	IC50 [10] [µM]	IC50 [11] [µM]	IC50 [12] [µM]	MBC [13] [µg/mL]	MBC [14] [µg/mL]	MBC [17] [µg/mL]	MBC [18] [µg/mL]	IC50 [19] [µM]
> 125	> 125	> 125	> 125	> 125	> 125	> 125			CCCCCCCCC(CCCCCCCCC(=O)OC)SCC(=O)N[C@@H](Cc1ccccc1)C(=O)OC (some centres undefined)	> 125	49.1	33.6	42.5	38.6					
31.2 (≈ 60.5 µM)	31.2 (≈ 60.5 µM)	> 125	> 125	> 125	> 125	> 125	16.8	21.5	CCCCCCCCC(CCCCCCCCC(=O)OC)SCC(=O)N[C@H](C(=O)OC)[C@@H](C)CC (some centres undefined)	> 125	19	15.3	16.4	22.4	31.2 (≈ 60.5 µM)	31.2 (≈ 60.5 µM)			
> 125	> 125	> 125	> 125	> 125	> 125	> 125			CCCCCCCCC(CCCCCCCCC(=O)OC)SCC(=O)N[C@@H](CC(C)C)C(=O)OC (some centres undefined)	> 125	215			152					
3.9 (≈ 7.42 µM)	> 125	> 125	> 125	3.9 (≈ 7.42 µM)	> 125	> 125	2.1		CCCCCCCCC(CCCCCCCCC(=O)OC)SCC(=O)N[C@H](C(=O)OC)c1c[nH]cn1 (some centres undefined)	> 125					7.8 (≈ 14.8 µM)			3.9 (≈ 7.42 µM)	1.9

Compound	MIC [1] [µg/mL]	MIC [2] [µg/mL]	MIC [3] [µg/mL]	MIC [4] [µg/mL]	MIC [5] [µg/mL]	MIC [6] [µg/mL]	MIC [8] [µg/mL]	IC50 [15] [µM]	IC50 [16] [µM]	MIC [7] [µg/mL]	IC50 [9] [µM]	IC50 [10] [µM]	IC50 [11] [µM]	IC50 [12] [µM]	MBC [13] [µg/mL]	MBC [14] [µg/mL]	MBC [17] [µg/mL]	MBC [18] [µg/mL]	IC50 [19] [µM]
O=C(O)c1cn(C2CC2)c2cc(N3CCNCC3)c(F)cc2c1=O [CIPROFLOXACIN]	0.9 (≈ 2.72 µM)	0.9 (≈ 2.72 µM)	0.9 (≈ 2.72 µM)	> 125	0.9 (≈ 2.72 µM)	0.9 (≈ 2.72 µM)	0.9 (≈ 2.72 µM)	0.5		0.9 (≈ 2.72 µM)					0.9 (≈ 2.72 µM)	1.9 (≈ 5.73 µM)	1.9 (≈ 5.73 µM)	1.9 (≈ 5.73 µM)	0.5
